Assay [1] addresses T1, GABA-A receptor; anion channel (Rattus norvegicus) (UniProt O09028+P15431+P18506+P18508+P19969+P20236+P23574+P23576+P28471+P28473+P30191+P62813+P63079+P63138+Q91ZM7+Q9ES14). Briefly: Modulation of GABAA receptor in electrically stimulated Sprague-Dawley rat dentate gyrus hippocampal granule neurons assessed as decrease in GABA induced IPSC amplitude at 10 uM at holding potential of -65 mV by whole-cell patch-clamp method relative to control. The assay is classed as protein-complex assay. Summed up:
(§1)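 Rat dentate gyrus granule cells gave evoked IPSCs. Stimulus intensity was set at the start of each recording to give about 30% of maximal amplitude, and bicuculline (20 μM) suppression confirmed GABAAR mediation. IPSCs were recorded before and after perfusion of 10 μM compound, and results are given as percent change from baseline (means ± SEM, n = cells).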

Assay [2] addresses T1, GABA-A receptor; anion channel (Rattus norvegicus). Nature of the assay: Activation of GABAA receptor in Sprague-Dawley rat dentate gyrus hippocampal granule neurons assessed as holding current at 10 uM by whole-cell patch-clamp method. The assay is classed as protein-complex assay. In short, it runs like this: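 Rat dentate gyrus granule cells. Holding current was monitored with no electrical stimulation, before and after perfusion of 10 μM compound, to test for direct GABAAR activation.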

Assay [3] has the same target. Conditions: Sprague-Dawley, 20 uM.
Assay [4] has the same target. Nature of the assay: Modulation of GABAA receptor in electrically stimulated Sprague-Dawley rat dentate gyrus hippocampal granule neurons assessed as increase in GABA induced IPSC amplitude at 10 uM at holding potential of -65 mV by whole-cell patch-clamp method relative to control. The assay is classed as protein-complex assay. In short, it runs like this:
as §1
For orientation: The patch-clamp technique gives a direct electrical read-out from membranes.

Assay [5] has the same target. Nature of the assay: Modulation of GABAA receptor in electrically stimulated Sprague-Dawley rat dentate gyrus hippocampal granule neurons assessed as GABA induced IPSC amplitude at 10 uM at holding potential of -65 mV by whole-cell patch-clamp method. The assay is classed as protein-complex assay. Summed up: as §1
Assay [6] has the same target. Nature of the assay: Modulation of GABAA receptor in electrically stimulated Sprague-Dawley rat dentate gyrus hippocampal granule neurons assessed as maximal potentiation of GABA induced IPSC amplitude at 100 uM at holding potential of -65 mV by whole-cell patch-clamp method relative to control. The assay is classed as protein-complex assay.
Assay [7] has as its target GABA-A receptor; anion channel. Nature of the assay: Modulation of GABAA receptor in electrically stimulated Sprague-Dawley rat dentate gyrus hippocampal granule neurons assessed as potentiation of GABA induced IPSC amplitude at holding potential of -65 mV by whole-cell patch-clamp method. The assay is classed as protein-complex assay.

Calls of active or inactive are those of the source. No cut-off for these calls is given here.

In general, inhibition refers to the share of the control response that was lost under treatment. For `CC1=C(C)C(=O)O[C@@H]([C@](C)(O)[C@H]2CC[C@H]3[C@@H]4C=CC5=CC=CC(=O)[C@]5(C)[C@H]4CC[C@]23C)C1`, in assay [1], the inhibition was 28.6%. Further, in assay [2], the outcome was inactive.

With `CN1CCc2cc3c(cc2[C@H]1[C@@H]1OC(=O)c2c1ccc1c2OCO1)OCO3`, in assay [3], the inhibition entry is “Active”.

For the compound `CC1=C(C)C(=O)O[C@@H]([C@H](C)[C@H]2CC[C@H]3[C@@H]4[C@@H]5O[C@@H]5[C@@]5(O)CC=CC(=O)[C@]5(C)[C@H]4CC[C@]23C)C1`, the Activity in assay [4] stood at 29.4%. For the same compound, the result in assay [2] was inactive.

With `COc1cc(/C=C/C(=O)OCCCCCOC(=O)/C=C/c2ccc(O)c(OC)c2)ccc1O`, the result in assay [2] and in assay [5] was inactive.

With `CC1=C(CO)C(=O)O[C@@H]([C@H](C)[C@H]2CC[C@H]3[C@@H]4C=CC5=CC=CC(=O)[C@]5(C)[C@H]4CC[C@]23C)C1`, the result in assay [2] and in assay [5] was inactive.

Turning to `CCCCCCCCCCCCCCCCCCCOC(=O)/C=C/c1ccc(O)c(OC)c1`, in assay [1], the inhibition turned out to be 36.5%. Besides, the outcome in assay [2] was inactive.

A word on the EC50: it is the concentration at which the effect is half-maximal. In the case of `CCCCCCCCCCCCCCCCCCCCCOC(=O)/C=C/c1ccc(O)c(OC)c1`, the Activity amounted to 48.2% in assay [4] and 74% in assay [6]. Besides, in assay [7], the EC50 is 7.9 µM. The outcome in assay [2] was inactive.

Take `CC1=C(C)C(=O)O[C@@H]([C@@](C)(O)[C@H]2CC[C@H]3[C@@H]4[C@@H]5O[C@@H]5[C@@]5(O)CC=CC(=O)[C@]5(C)[C@H]4CC[C@]23C)C1`: in assay [1], the inhibition turned out to be 20.8%. In assay [2], the outcome was inactive.

Regarding `CC1=C(CO)C(=O)O[C@@H]([C@@H](C)[C@H]2CC[C@H]3[C@@H]4C[C@H]5O[C@]56[C@@H](O)C=CC(=O)[C@]6(C)[C@H]4CC[C@]23C)C1`, the result in assay [2] and in assay [5] was inactive.

Consider `CCCCCCCCCCCCCCCCCCOC(=O)/C=C/c1ccc(O)c(OC)c1`, for which, in assay [1], the inhibition is 35.8%. Moreover, the outcome in assay [2] was inactive.
